Data taken from ChEMBL document CHEMBL4837188, “Identification of Novel Tricyclic Benzo[1,3]oxazinyloxazolidinones as Potent Antibacterial Agents with Excellent Pharmacokinetic Profiles against Drug-Resistant Pathogens” (J Med Chem, 2021).
Values after ≈ are worked out from the molar mass of the structure shown.

Key:
Assay type in all cases: functional
[1] = tested on: Mycobacterium tuberculosis; experiment: Antitubercular activity against INH, SM, RFP, EMB, RBT, PAS, OLFX-resistant Mycobacterium tuberculosis 13946 assessed as bacterial growth inhibition incubated for 7 days by MABA; settings: Mycobacterium tuberculosis, 13946, 168 h; time 7 day
Procedure, shortened: (§1)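 Microplate alamar blue assay. H37Rv or clinical isolates were grown to late log phase in 7H9 broth with glycerol, Tween 80 and ADC, then 2 × 10⁵ CFU added to two-fold dilutions. Final range 32–0.5 μg/mL, lowered to 2–0.016 μg/mL for active compounds. 37 °C, 7 days, then alamar blue 16 h. Fluorescence 530/590 nm. MIC is the lowest concentration giving ≥90% reduction; INH and RFP were controls.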

[2] = tested on: Mycobacterium tuberculosis; experiment: Antitubercular activity against INH, SM, RFP, EMB, PAS, Prothionamide 1321, Capreomycin-resistant Mycobacterium tuberculosis 14862 assessed as bacterial growth inhibition incubated for 7 days by MABA; settings: Mycobacterium tuberculosis, 14862, 168 h; time 7 day; procedure, shortened: as §1
[3] = tested on: Mycobacterium tuberculosis; experiment: Antitubercular activity against linezolid resistant Mycobacterium tuberculosis assessed as inhibition of bacterial growth incubated for 7 days by MABA; settings: 168 h, time 7 day

| Compound | MIC [1] [µg/mL] | MIC [2] [µg/mL] | MIC [3] [µg/mL] |
| --- | --- | --- | --- |
| CC(=O)NC[C@@H]1OC(=O)N2Cc3cc(-c4ccc(C#N)nc4)c(F)cc3O[C@@H]12 | 0.48 (≈ 1.26 µM) | 0.82 (≈ 2.14 µM) | 3.63 (≈ 9.49 µM) |
| CC(=O)NC[C@H]1CN(c2ccc(N3CCOCC3)c(F)c2)C(=O)O1 [LINEZOLID] |  |  | 14.5 (≈ 43.1 µM) |
| CO[C@H]1/C=C/O[C@@]2(C)Oc3c(C)c(O)c4c(O)c(c(/C=N/N5CCN(C)CC5)c(O)c4c3C2=O)NC(=O)/C(C)=C\C=C\[C@H](C)[C@H](O)[C@@H](C)[C@@H](O)[C@@H](C)[C@H](OC(C)=O)[C@@H]1C [RIFAMPIN] | > 10 | > 10 |  |
| NNC(=O)c1ccncc1 [ISONIAZID] | 2.38 (≈ 17.4 µM) | > 10 |  |
| CC(=O)NC[C@@H]1OC(=O)N2Cc3cc(-c4ccc(-c5nnn(C)n5)nc4)c(F)cc3O[C@@H]12 | 0.39 (≈ 0.888 µM) | 0.85 (≈ 1.93 µM) | 2.32 (≈ 5.28 µM) |
